Screening data: PubChem, several laboratories
Only some compounds are listed: those with a hit (about 1.1% of all), similar ones and a draw of the others.
S1P4 antag: blocks the human S1P4 receptor; S1P4-expressing cells, antagonist mode, reporter read-out; inhibition, % at 4.98 µM; actives 0.26% (n = 220,000); AID 1510; in the data active = inhibition above about 29%
S1P3 antagonist: antagonists of human S1P3 receptor; actives 0.27% (n = 170,000); inhibition, % at 4.98 µM; Q99500; CHO S1P3 NFAT-BLA reporter, FRET fluorescence, antagonist mode; AID 485;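 active = inhibition above the plate cutoff, the mean inhibition of test wells on that plate plus 3 SD, cut at about 28% in these data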;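 also: cells challenged with S1P at its EC80 of 0.8 µM; blue over green emission ratio from cleaved BLA substrate after 4 h stimulation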
Target sequence (Q99500 whole entry, looked up): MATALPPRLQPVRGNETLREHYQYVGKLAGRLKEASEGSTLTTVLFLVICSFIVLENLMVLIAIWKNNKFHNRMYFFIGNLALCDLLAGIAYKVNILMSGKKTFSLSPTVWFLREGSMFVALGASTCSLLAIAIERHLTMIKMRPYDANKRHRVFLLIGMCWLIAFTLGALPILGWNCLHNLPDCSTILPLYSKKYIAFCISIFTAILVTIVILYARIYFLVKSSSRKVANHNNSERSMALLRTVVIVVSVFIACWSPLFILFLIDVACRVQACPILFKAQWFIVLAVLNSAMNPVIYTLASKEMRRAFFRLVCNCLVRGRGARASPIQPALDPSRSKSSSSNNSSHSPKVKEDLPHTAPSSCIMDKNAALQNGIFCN
TNAP act hi DEA: increases human TNAP activity under high phosphate acceptor concentration; P05186; 200,000 tested, under 10 active; activation factor at 20 µM; purified TNAP, CDP-star luminescence, 1 M DEA, 30 min; hits give high values; 0 = EDTA background, 1 = DMSO-only activity; AID 1136;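 active = activation factor at least 2 at 20 µM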
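Assay system: human TNAP; Input: enzyme diluted 1/800 final; Reagent: CDP-star luminogenic substrate at 100 µM final; Timing: 30 min, room temperature; Signal: luminescence; Evaluation: TNAP activation factor scaled between EDTA and DMSO control wells.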
TNAP inh hi DEA: inhibitors of human TNAP at high phosphate acceptor concentration. P05186. purified TNAP, CDP-star luminescence, 1 M DEA. inhibition, % at 20 µM. actives 0.03% (n = 200,000). AID 1135;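 active = over 50% inhibition of tissue-nonspecific alkaline phosphatase at 20 µM in the single-dose screen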
S1P4 ag: human S1P4 receptor agonism. actives 0.35% (n = 220,000). O95977. activation, % at 4.98 µM. S1P4-expressing cell line, agonist reporter assay; in the data active = activation above about 11%
TNAP inh no acc: blocks human TNAP activity with no phosphate acceptor present. P05186. purified TNAP, CDP-star luminescence, 30 min. inhibition, % at 20 µM. actives 0.26% (n = 200,000);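 active = tissue-nonspecific alkaline phosphatase inhibition above about 50% at 20 µM in the single-dose screen, limit read from the data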
Hits are given with their value; 0 = inactive; - = no result shown.

SMILES	S1P4 antag	S1P3 antagonist	TNAP act hi DEA	TNAP inh hi DEA	S1P4 ag	TNAP inh no acc
CCSc1nnc([C@H](Cc2ccccc2)NC(=O)OC(C)(C)C)o1	0	-	0	0	0	0
CN1C(=O)c2cccc(NC(=O)CCc3ccccc3)c2C1=O	0	92	0	0	0	0
CC(O)c1nc2ccccc2n1CC(=O)N1CCN(c2ccccc2)CC1 (configuration not stated)	0	0	0	0	0	0
CCCCN(CC)C(=O)c1ccc(Cl)cc1	0	0	0	0	0	0
Cc1nc(N(C)C)c2sc(=S)n(C)c2n1	0	96	0	0	0	0
CC(=O)N(c1ccccc1C)C1CCCC1	0	0	0	0	0	0
Cn1ncc2c1ncn1nc(CCc3ccccc3)nc21	0	0	0	0	0	59
CCOP(=O)(O)c1ccccc1OCCOCCOc1ccccc1P(=O)(O)OCC	0	-	0	0	0	0
O=C(/C=C/c1ccccc1)CC(=O)c1ccccc1O	0	0	0	0	0	0
NS(=O)(=O)c1ccc(CCNc2ncnc3sccc23)cc1	0	0	0	0	0	0
O=C(CSc1ccccn1)Nc1ccc(Cl)cn1	0	0	0	0	0	0
COc1ccc(-c2nn(-c3ccccc3C)cc2CNC(C)c2cn(C)nc2C)cc1F (configuration not stated)	0	0	0	0	0	0
Cn1c(Cn2c(=O)sc3ccccc32)nnc1SCC(=O)Nc1ccc(F)cc1	0	0	0	0	0	0
COc1ccc(CC(=O)Nc2cccc(-c3nnc(-c4cccc(C)c4)o3)c2)cc1OC	0	85	0	0	0	0
O=C(Nc1ncc2c(n1)-c1ccccc1OC2)c1ccc(F)cc1	0	0	0	0	0	0
O=C1NC2(CCc3ccccc32)C(=O)N1CCOc1ccc(Cl)cc1 (configuration not stated)	0	-	0	0	0	0
CC(C)(C)n1nc2c(c1NC(=O)c1cc3ccccc3o1)CS(=O)(=O)C2	0	0	0	0	0	51
Nc1n[nH]c(-c2ccccc2[N+](=O)[O-])n1	0	0	0	0	0	86
CC[n+]1ccc(/C=C/c2ccc(N(C)C)cc2)c2ccccc21	0	0	0	54	0	52
CCOC(=O)c1cc(-c2ccc(C)o2)n[nH]1	0	-	0	0	0	68
O=S(=O)(Cc1ccc(Cl)cc1)NCc1cccnc1	0	0	-	-	0	-
COc1ccc(-c2[nH]ncc2CNC(C)CCn2cccn2)c(F)c1 (configuration not stated)	0	0	0	0	0	72
O=C(Nn1cnnc1)c1ccccc1CCc1ccccc1	0	64	0	0	0	0
CC1(C)CC(=O)c2c(Cc3ccccc3)n[nH]c2C1	0	0	0	0	0	88
Cc1cc(C)c2c(NC(N)=S)n[nH]c2n1	0	0	0	0	0	0
SMILES	S1P4 antag	S1P3 antagonist	TNAP act hi DEA	TNAP inh hi DEA	S1P4 ag	TNAP inh no acc
CC(=O)NS(=O)(=O)c1cccnc1Nc1cccc(Cl)c1C	0	0	0	0	0	0
O=[N+]([O-])c1ccc(O)c(/C=N/NC2=NS(=O)(=O)c3ccccc32)c1	0	0	0	0	0	73
CCOC(=O)C(NC(C)=O)C(=O)Nc1c(C)cccc1C (configuration not stated)	0	0	0	0	0	0
O=C(CNS(=O)(=O)c1ccccc1)NNC(=O)C(Cl)Cl	0	0	0	0	0	92
Cc1ccc(-c2cc(C(=O)O)n[nH]2)s1	0	0	0	0	0	77
COc1ccc(Cc2nnc(N=Nc3c(O)[nH]c4ccc(Br)cc34)[nH]c2=O)cc1	0	0	0	0	0	53
COC(=O)Cc1ccc(NC(=S)NNC(=O)C2CC2)cc1	0	0	-	-	0	-
N=c1c(C(=O)NCc2ccc(F)cc2)cc2c(=O)n3ccccc3nc2n1CCCN1CCOCC1	0	0	0	0	14	0
COc1ccccc1Cn1nnc2c(=O)[nH]c(C3CCN(C(=O)c4ccc(F)cc4)CC3)nc21	0	0	0	0	0	0
CCCc1n[nH]c2c1/C(=N\OCC)CC(C)(C)C2	0	0	-	-	0	-
COC(=O)C1C(=O)c2c(n[nH]c2C)CC1(C)C (configuration not stated)	0	0	0	0	0	0
S=C1NC[C@H](c2ccccc2)N1CC1CCCCC1	0	0	0	0	0	0
